Only some compounds are listed: those with a hit (about 1.9% of all), similar ones and a draw of the others.
FAS-TE inh = blocks the thioesterase domain of human fatty acid synthase. P49327. recombinant FAS-TE, OMFH fluorogenic substrate, fluorescence endpoint. inhibition, % at 15 µM. 0.67% of 360,000 active;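 active means compounds whose normalised, plate-corrected inhibition of enzyme fluorescence in the single-dose primary screen is 50% or more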;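 further: 0% = DMSO with enzyme and 100% = substrate without enzyme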
STEP inh = blocks human striatal-enriched tyrosine phosphatase. AID 588621. inhibition, % at 20 µM. 0.25% of 360,000 active. recombinant STEP, OMFP fluorogenic substrate, fluorescence. P54829;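 active means inhibition at 20 µM, scaled per plate between control wells, above about 37%, limit read from the data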;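 further: 0% = DMSO with enzyme and substrate and 100% = substrate only without enzyme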
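System: STEP phosphatase, cell-free reaction; Buffer or medium: Bis-Tris pH 6.0 buffer with DTT, detergent; Incubation: 20 min at room temperature, dark; Measured by: fluorescence, 480/540 nm.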
SUMO1-SIM PPI = SUMO1-SIM interaction modulation | P63165 | SUMO1 binding to a labelled peptide, TR-FRET, 1 h | inhibition, % at 20 µM | 0.33% of 360,000 active | AID 602429; in the data active means inhibition above about 37%
LMPTP inh = LMPTP (human) inhibition; P24666; recombinant LMPTP-A, OMFP fluorogenic substrate, fluorescence intensity; inhibition, % at 20 µM; 0.22% of 360,000 active;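 active means compounds that cut the enzyme signal by at least half of the control window in the single-dose screen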;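 further: plate controls were DMSO wells with enzyme plus substrate for no effect and substrate without enzyme for full effect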
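material = LMPTP-A | quantity = 0.625 nM enzyme | reagent = OMFP substrate, 400 µM final | buffer or medium = Bis-Tris pH 6.0, DTT, detergent | detection = endpoint fluorescence intensity from OMFP dephosphorylation | dosing = single 20 µM dose | read-out basis = % inhibition relative to no-enzyme and uninhibited control wells | control set = no-enzyme and uninhibited controls | timing = 50 min at room temperature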
Scp-1 inhibitor = Scp-1 (human) phosphatase inhibition; Q9GZU7; Recombinant Scp1, phosphopeptide, malachite green phosphate absorbance; inhibition, % at 20 µM; 0.88% of 340,000 active;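 active means inhibition above about 50% at 20 µM, limit read from the data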;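 further: plate controls were DMSO wells with enzyme for no effect and wells lacking enzyme for full effect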
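assay system = SCP-1 phosphatase catalytic domain, residues 76-261 | buffer or medium = 50 mM Tris acetate pH 5.5, 0.005% Tween-20, 10 mM MgCl2 | incubation = enzyme reaction 45 min at room temperature, colour 5 min, stabilisation 30 min | signal = Phosphate-binding colour reagent, absorbance read at 630 nm | measure = % inhibition at 20 µM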
FAS-TE inh conf = confirmation of human fatty acid synthase thioesterase inhibitors; AID 624325; 45% of 2,300 active; recombinant FAS-TE, OMFH fluorogenic substrate, fluorescence; shares compounds with FAS-TE inh; inhibition, % at 15 µM;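 active means compounds inhibiting the enzyme by at least 50% at 15 µM in any one of the replicates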;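 further: 0% = enzyme with DMSO only and 100% = wells lacking enzyme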
Numbers without * were called inactive; nt = no result shown.

SMILES | FAS-TE inh | STEP inh | SUMO1-SIM PPI | LMPTP inh | Scp-1 inhibitor | FAS-TE inh conf
O=[N+]([O-])c1ccc(-c2nc(Nc3cccc(O)c3)c3ccccc3n2)cc1 | 56* | -5 | -28 | 7 | -10 | 54*
COc1ccc(NC(=O)c2cc(C3CCCCN3S(=O)(=O)c3ccc(F)cc3F)on2)c(C)c1 (configuration not stated) | 21 | 2 | 6 | 1 | nt | nt
CC(C)c1ccc(NC(=O)c2snc3ccc(Cl)cc23)cc1 | 58* | -1 | -7 | 4 | -10 | 34
Cc1c(C(=O)O)cccc1[N+](=O)[O-] | -7 | 1 | 1 | 0 | -9 | nt
COc1cc(/C=C2/C(=O)NN(c3cccc(Cl)c3)C2=O)cc(OC)c1O | -7 | 4 | -25 | 1 | 13 | nt
CC(=O)c1c(C)oc2ccc(N(C(=O)C3CCCCC3)S(=O)(=O)c3cc([N+](=O)[O-])ccc3C)cc12 | 80* | 1 | -8 | 0 | -17 | 10
CC(C)CNc1ncnc2c1ncn2[C@H]1CN(Cc2ccco2)C[C@@H](CO)O1 | -7 | 3 | -2 | 0 | nt | nt
N#CC(C(=O)Nc1ccc(Cl)c(Cl)c1)=C1Nc2ccccc2N1 | 6 | -2 | 4 | 0 | 1 | nt
COc1ccc(NC(=O)CN(c2ccc([N+](=O)[O-])cc2)S(=O)(=O)c2ccccc2)cc1 | 64* | 0 | -17 | 2 | -13 | 74*
N#C/C(=C/c1ccc2c(c1)OCO2)C(=O)NCCc1c[nH]c2ccccc12 | 52* | 3 | -15 | 2 | -13 | 34
O=C1C(=C(c2ccccc2)N2CCOCC2)Cc2ccccc21 | 0 | 0 | -29 | -1 | nt | nt
Cc1cc(NC(=O)CS(=O)c2cn(Cc3cccc(Cl)c3)c3ccccc23)no1 (configuration not stated) | 4 | -1 | -2 | 1 | nt | nt
CCn1cc(C(=O)NCc2ccc(Cl)cc2)c(=O)c2cc(S(=O)(=O)N3CCOCC3)ccc21 | 12 | -1 | 4 | 1 | -12 | nt
O=C(NC12CC3CC(CC(C3)C1)C2)c1cc([N+](=O)[O-])ccc1Cl | 59* | -2 | -21 | 0 | -5 | 26
CC#CCN1c2ccccc2[C@]23C[C@@H](C(=O)OC)N(C(=O)NCCBr)C2=NC(C(=O)OC)=C(C(=O)OC)[C@H]13 | 64* | -2 | 8 | 1 | -14 | 29
O=C(Nc1ccccc1)OCC1COC(c2ccccc2)(c2ccccc2)O1 (configuration not stated) | 35 | -1 | 5 | 4 | -16 | nt
CC(NC(=O)[C@H](C)N1C(=O)N2CCc3c([nH]c4ccccc34)[C@@]2(C)C1=O)c1ccccc1 (some centres not stated) | 16 | 4 | 3 | 0 | -1 | nt
Cc1ccc(NC(=O)COc2coc(CN3CCN(c4ccccc4)CC3)cc2=O)cc1 | -2 | -1 | 7 | -1 | -2 | nt
CC1(C)CC(=NNC(=O)c2n[nH]c3c2CCC3)CC(C)(C)N1 | -12 | -1 | -1 | -1 | 1 | nt
Cc1c(Br)c([N+](=O)[O-])nn1CCCC(=O)N1CCN(c2ccccc2)CC1 | 54* | -1 | -11 | 0 | -6 | 43*
COC(=O)c1ccc(C(=O)Nc2ccc3nc(-c4cccnc4)[nH]c3c2)cc1 | -1 | -1 | 31 | -1 | -7 | nt
O=c1[nH]cnc2ccc([N+](=O)[O-])cc12 | -2 | -3 | -33 | 0 | -1 | nt
Cc1noc(C)c1C(=O)OC(C)C(=O)Nc1ccc([N+](=O)[O-])cc1C(F)(F)F (configuration not stated) | -1 | 0 | -11 | 0 | nt | nt
CCn1c(SCC(=O)Nc2oc(-c3ccccc3)c(-c3ccccc3)c2C#N)nnc1-c1cc(OC)cc(OC)c1 | 54* | 2 | 22 | 5 | -2 | 3
Cc1c(C(=O)Nc2ccc(Cl)cc2)c2ccccn2c1C(=O)c1ccc([N+](=O)[O-])cc1 | 71* | 2 | -10 | 1 | 0 | 14
O=C(NCc1cccs1)c1ccc2sc([C@@H]3O[C@H](CO)[C@H](O)[C@H](O)[C@H]3O)nc2c1 | -9 | 0 | -5 | 0 | nt | nt
O=S(=O)(c1ccc(N2CCC(c3ccc(Cl)cc3)=N2)cc1)N(CCO)CCO | 89* | 4 | -14 | 2 | -4 | 93*
Cc1noc(C)c1NC(=O)N(C)C[C@H]1Oc2c(NC(=O)C3CC3)cccc2C(=O)N([C@H](C)CO)C[C@@H]1C | -12 | 0 | 9 | 0 | 0 | nt

Screening results deposited in PubChem by Sanford-Burnham Center for Chemical Genomics.
